Data from ChEMBL document CHEMBL1153184, “Drug design and synthesis of a novel kappa opioid receptor agonist with an oxabicyclo[2.2.2]octane skeleton and its pharmacology” (Bioorg Med Chem Lett, 2010).
Calls of active or inactive are those of the source. The calls are words filed in the database; no cut-off is given here.

Columns and labels:
[1] = Displacement of [3H]NTI from guinea pig forebrain delta opioid receptor; design: species or system Cavia porcellus
How it was run: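 Radioligand competition binding in duplicate on guinea-pig brain homogenate. Cerebellum was used for κ and forebrain for μ and δ. The μ tracer was [³H]DAMGO, δ was [³H]NTI and κ was [³H]U-69,593. Affinity was expressed as Ki.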

Mu-type opioid receptor = Mu-type opioid receptor (Cavia porcellus, UniProt P97266); test: Displacement of [3H]DAMGO from guinea pig forebrain mu opioid receptor
How it was run: (§1)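 Radioligand competition binding in duplicate on guinea-pig brain homogenate. Cerebellum was used for κ and forebrain for μ and δ. Affinity was expressed as Ki.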

[2] = target: Kappa-type opioid receptor (Cavia porcellus, UniProt P41144); test: Displacement of [3H]U69593 from guinea pig cerebellum kappa opioid receptor; format: tissue-based; how it was run: as §1
Mus musculus [3] = test: Antinociceptive activity in sc dosed mouse assessed as inhibition of acetic acid-induced writhing response at 0.03 mg/kg in presence of 20 mg/kg kappa opioid receptor antagonist nor-BNI; format: functional, organism-based
Mus musculus [4] = test: Antinociceptive activity in sc dosed mouse assessed as inhibition of acetic acid-induced writhing response at 0.03 mg/kg in presence of 0.3 mg/kg mu opioid receptor antagonist naloxone; format: functional, organism-based
Mus musculus [5] = test: Antinociceptive activity in sc dosed mouse assessed as inhibition of acetic acid-induced writhing response; format: functional
Mus musculus [6] = test: Antinociceptive activity in sc dosed mouse assessed as inhibition of acetic acid-induced writhing response at 0.03 mg/kg in presence of 3 mg/kg delta opioid receptor antagonist NTI; format: functional, organism-based

Chain of Mu-type opioid receptor (P97266 whole entry): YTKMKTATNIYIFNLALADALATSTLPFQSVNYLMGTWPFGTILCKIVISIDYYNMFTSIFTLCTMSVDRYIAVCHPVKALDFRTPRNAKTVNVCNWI
Chain of Kappa-type opioid receptor (P41144 whole entry): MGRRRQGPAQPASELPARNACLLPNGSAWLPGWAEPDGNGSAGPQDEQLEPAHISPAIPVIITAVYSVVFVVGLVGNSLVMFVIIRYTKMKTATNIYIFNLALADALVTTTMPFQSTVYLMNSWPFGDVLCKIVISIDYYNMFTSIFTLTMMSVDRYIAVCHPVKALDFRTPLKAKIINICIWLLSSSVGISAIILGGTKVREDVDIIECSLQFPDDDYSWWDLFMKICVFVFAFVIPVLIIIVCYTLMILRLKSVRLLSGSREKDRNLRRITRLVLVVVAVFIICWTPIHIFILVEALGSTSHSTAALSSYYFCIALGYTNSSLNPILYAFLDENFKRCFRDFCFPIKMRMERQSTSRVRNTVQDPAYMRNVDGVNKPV

O=C1CC[C@@]2(O)[C@H]3Cc4ccc(O)c5c4[C@@]2(CCN3CC2CC2)[C@H]1O5 [NALTREXONE]
Ki [1]: 20700 pM

O=C(Nc1ccccc1)[C@@H]1O[C@@]23CC[C@@]1(O)[C@@H]1Oc4c(O)ccc5c4[C@@]12CCN(CC1CC1)[C@@H]3C5
Ki (Mu-type opioid receptor): 205 pM | Ki [1]: 3230 pM | Ki [2]: 152 pM

CN(C(=O)/C=C/c1ccco1)[C@@H]1CC[C@@]2(O)[C@H]3Cc4ccc(O)c5c4[C@@]2(CCN3CC2CC2)[C@H]1O5
Ki (Mu-type opioid receptor): 582 pM | Ki [1]: 96500 pM | Ki [2]: 225 pM

O=C(Nc1ccccc1)[C@H]1O[C@@]23CC[C@]1(O)[C@@H]1Oc4c(O)ccc5c4[C@@]12CCN(CC1CC1)[C@@H]3C5
Ki (Mu-type opioid receptor): 212 pM | Activity (Mus musculus [3]): inactive | Ki [1]: 2730 pM | Ki [2]: 111 pM | Activity (Mus musculus [4]): Active | Activity (Mus musculus [5]): Dose-dependent effect | ED50 (Mus musculus [5]): 6.3 µg/kg | Activity (Mus musculus [6]): Active
